The term pIC50 denotes the IC50 on a negative log10 scale, so that one unit is a factor of ten. Higher therefore signals a small IC50. The inhibition is the drop in the measured response relative to a control, in per cent. Read a low inhibition as a response near the control.

The target of test [1] is Protein farnesyltransferase (Homo sapiens, UniProt P49354+P49356). The test can be described thus: Inhibition of farnesylation of H-Ras in DLD-1 cells. The format is functional, cell-based.
In test [2] the target is Protein farnesyltransferase (Bos taurus, UniProt P29702+P49355). The test can be described thus: In vitro inhibition of bovine Farnesyl transferase. The format is protein-complex assay. The method in brief: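 Purified bovine FPTase, assayed as in ref 15, with dansyl-GCVLS peptide and FPP as substrates, both at […].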
Test [3] deals with T1, Protein farnesyltransferase (Bos taurus) (UniProt P29702+P49355). The experiment in a line: Inhibition of FPTase at 100 nM using 2 uM FPP as substrate. The format is protein-complex assay. The method in brief:
(§1)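 FPP-dependence study using purified bovine FPTase. Dansyl-GCVLS peptide was held at a fixed level of […] while FPP concentration was varied. Inhibitor was tested at a single fixed concentration, and the read-out was percent inhibition of farnesylation.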

The target of test [4] is T1, Protein farnesyltransferase (Bos taurus). The experiment in a line: Inhibition of FPTase at 100 nM using 1 uM Dansyl-GCVLS. The format is protein-complex assay. The method in brief:
(§2)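 Peptide-dependence study using purified bovine FPTase. Dansyl-GCVLS substrate concentration was varied with the inhibitor at a single fixed concentration, and activity was reported as percent enzyme inhibition.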

The target is the same in test [5]. The test can be described thus: Inhibition of FPTase at 100 nM using 10 uM Dansyl-GCVLS. The format is protein-complex assay. The method in brief:
as §2

For test [6] the target is unchanged. The test can be described thus: Inhibition of FPTase at 100 nM using 5 uM Dansyl-GCVLS. The format is protein-complex assay. Put shortly: as §2
The target is the same in test [7]. The experiment in a line: Inhibition of FPTase at 100 nM using 20 uM FPP as substrate. The format is protein-complex assay. Put shortly: as §1
Test [8] has the same target. The test can be described thus: Inhibition of FPTase at 100 nM using 2 uM Dansyl-GCVLS. The format is protein-complex assay. The method in brief: as §2
Test [9] has the same target. The experiment in a line: Inhibition of FPTase at 100 nM using 0.5 uM Dansyl-GCVLS. The format is protein-complex assay. The method in brief: as §2
Test [10] shares this target. The test can be described thus: Inhibition of FPTase at 100 nM using 5 uM FPP as substrate. The format is protein-complex assay. Put shortly:
as §1

Test [11] shares this target. The test can be described thus: Inhibition of FPTase at 100 nM using 20 uM Dansyl-GCVLS. The format is protein-complex assay. The method in brief: as §2
For test [12] the target is unchanged. The experiment in a line: Inhibition of FPTase at 100 nM using 0.5 uM FPP as substrate.
Test [13] shares this target. The test can be described thus: Inhibition of FPTase at 100 nM using 10 uM FPP as substrate. The format is protein-complex assay. The method in brief:
as §1

Test [14] shares this target. The experiment in a line: Inhibition of FPTase at 10 nM using 10 uM Dansyl-GCVLS. The format is protein-complex assay. The method in brief:
as §2

The target is the same in test [15]. The test can be described thus: Inhibition of FPTase at 10 nM using 10 uM FPP as substrate. The format is protein-complex assay. The method in brief:
as §1

Test [16] shares this target. The experiment in a line: Inhibition of FPTase at 10 nM using 1 uM Dansyl-GCVLS. The format is protein-complex assay. Put shortly: as §2
Test [17] shares this target. The test can be described thus: Inhibition of FPTase at 10 nM using 5 uM FPP as substrate. Format: protein-complex assay. The method in brief: as §1
The target is the same in test [18]. The experiment in a line: Inhibition of FPTase at 10 nM using 0.5 uM Dansyl-GCVLS. Format: protein-complex assay. Put shortly:
as §2

Test [19] shares this target. The experiment in a line: Inhibition of FPTase at 10 nM using 20 uM FPP as substrate. The format is protein-complex assay. Put shortly:
as §1

Test [20] has the same target. The test can be described thus: Inhibition of FPTase at 10 nM using 2 uM FPP as substrate. The format is protein-complex assay. Put shortly: as §1
The target is the same in test [21]. The test can be described thus: Inhibition of FPTase at 10 nM using 0.5 uM FPP as substrate. The format is protein-complex assay. Put shortly:
as §1

Test [22] shares this target. The experiment in a line: Inhibition of FPTase at 10 nM using 20 uM Dansyl-GCVLS. The format is protein-complex assay. Put shortly: as §2
For test [23] the target is unchanged. The test can be described thus: Inhibition of FPTase at 10 nM using 2 uM Dansyl-GCVLS. Format: protein-complex assay. Put shortly:
as §2

For test [24] the target is unchanged. The test can be described thus: Inhibition of FPTase at 10 nM using 1 uM FPP as substrate. The format is protein-complex assay. The method in brief:
as §1

pIC50: −log10 of the molar value.

As to `CC(C)=CCC/C(C)=C/CC/C(C)=C/CC(C(=O)N[C@@H](Cc1ccccc1)C(=O)O)P(=O)(O)O` (stereo partly drawn), the pIC50 was less than 5.00 in test [1] and 7.08 in test [2]. For the same molecule, the inhibition in test [3] is 37%; in test [4], 42%; in [5], 33%; in [6], 34%; in test [7] it was 10%; in test [8], 41%. For the same molecule, the inhibition in test [9] stood at 43%; in [10] it was 9%; in test [10] (in the assay text read “1 uM FPP” for “5 uM FPP”), 72%; in test [11] it was 38%; in test [12], 80%; in test [13], 9%.

The molecule `CC(C)=CCC/C(C)=C/CC/C(C)=C/CC(NCc1cncn1Cc1ccc(C#N)cc1)C(=O)N[C@@H](Cc1ccccc1)C(=O)O` (stereo partly drawn) showed a pIC50 in test [1] of 5.30.

As for `CC(C)=CCC/C(C)=C/CC/C(C)=C/CC1C(=O)N(Cc2ccccc2)C(=O)N1Cc1cncn1Cc1ccc(C#N)cc1` (stereo not drawn), the pIC50 in test [2] is 6.70.

Regarding `CC(C)=CCC/C(C)=C/CC/C(C)=C/CC(C(=O)NCc1ccccc1)N(Cc1cncn1C)S(=O)(=O)c1ccccc1` (stereo not drawn), the figures for the negative-log IC50 (pIC50) in [1] and in [2] were 6.00 and 6.17, respectively.

In the case of `CC(C)=CCC/C(C)=C/CC/C(C)=C/CC(C(=O)NCc1ccccc1)N(Cc1cncn1Cc1ccc(C#N)cc1)S(=O)(=O)c1ccccc1` (stereo not drawn), the negative-log IC50 (pIC50) in test [1] was less than 5.00; in test [2] it was 7.40.

For the molecule `CC(C)=CCC/C(C)=C/CC/C(C)=C/CC(NCc1cncn1Cc1ccc(C#N)cc1)C(=O)NCc1ccccc1` (stereo not drawn), the pIC50 in [1] was 6.00; in test [2] it was 8.22. Besides, the inhibition in test [14] amounted to 14%; in test [15] it was 36%; in test [6] (10 nM, in the assay text read “10 nM” for “100 nM”), 27%; in [16] it was 41%; in test [17] it was 38%; in [18], 49%. In addition, the inhibition in test [19] was 32%; in test [20] it was 42%; in [21], 54%; in [22], 3%; in test [23], 38%; in [24], 55%.

On to `CC(C)=CCC/C(C)=C/CC/C(C)=C/CC(C(=O)N[C@@H](Cc1ccccc1)C(=O)O)N(Cc1cncn1C)S(=O)(=O)c1ccccc1` (stereo partly drawn), for which the values for the pIC50 in [1] and in test [2] were 5.00 and 6.33, respectively.

`CC(C)=CCC/C(C)=C/CC/C(C)=C/CC1C(=O)N(Cc2ccccc2)C(=O)N1Cc1cncn1C` (stereo not drawn) showed a negative logarithm of the IC50 (pIC50) in test [2] of 6.15.

Molecule `CC(C)=CCC/C(C)=C/CC/C(C)=C/CC(NCc1cncn1C)C(=O)NCc1ccccc1` (stereo not drawn) had a pIC50 in test [2] of less than 5.00.

(Values after ChEMBL document CHEMBL1136707, “From pure FPP to mixed FPP and CAAX competitive inhibitors of farnesyl protein transferase” (Bioorg Med Chem Lett, 2003).)
